# The list is not random: actives were taken first. Their share in the collection is about 2.9%.
# AI-2 QS modul – Vibrio harveyi AI-2 quorum sensing modulators, primary screen, JMH597 strain, luminescence/OD600 ratio; actives 0.4% (n = 300,000); AID 2094, 2009; activity change, % at 7.5 µM; Vibrio harveyi JMH597 AI-2 luminescence/OD600 ratio, 9 h; active compounds read low; strain lacks LuxN and CqsS sensors; 0 = neutral-control median; in the data active = activity change below about -75%, passing the limit was not always enough; inconclusive = no clear call, values can overlap the other calls;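 note: luminescence divided by OD600 gain over 9 h not by final OD600 alone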
# Runt-SMMHC FRET – inhibitors of RUNX1 Runt–CBFb-SMMHC binding, primary screen, biochemical, FRET, Cerulean-Runt, Venus-CBFb-SMMHC, uHTS. Runt-related transcription factor 1 (Homo sapiens) + Core-binding factor subunit beta …. Cerulean-Runt/Venus-CBFb-SMMHC FRET ratio 530/480, 1 h. inhibition, % at 20 µM. actives 0.74% (n = 220,000);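 active = mean inhibition across duplicate retests at 20 µM reaching about 50%, limit read from the data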;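 note: 0% = DMSO wells and 100% = wells with excess untagged CBFb-SMMHC; inhibitors lower the FRET ratio by blocking Runt binding to CBFb-SMMHC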
# proKLK7 act – proKLK7 zymogen activators, primary screen, biochemical, fluorescence intensity | Kallikrein-7 (Homo sapiens), P49862 | purified proKLK7, EDANS-DABCYL substrate fluorescence; 100% is mature enzyme control, 0% vehicle | activation, % at 7 µM | actives 0.9% (n = 370,000) | AID 652039, 2013;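 active = activation above the mean of all tested compounds plus 3 SD, computed per campaign excluding outliers beyond control limits, cut at about 13% in these data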
# Runt-CBFb FRET – inhibitors of RUNX1 Runt–CBFb binding, primary screen, biochemical, FRET, Cerulean-Runt, Venus-CBFb, uHTS; actives 0.46% (n = 220,000); Runt-related transcription factor 1 (Homo sapiens) + Core-binding factor subunit beta …; Cerulean-Runt/Venus-CBFb FRET ratio 530/480, 1 h; AID 1496, 2009; inhibition, % at 20 µM;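 active = inhibition over about 50% at 20 µM in the single-dose screen, limit read from the data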;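 note: 0% = DMSO wells and 100% = excess unlabeled CBFb competitor control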
#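 test system = Cerulean-tagged RUNX1 Runt domain (FRET donor) fusion protein | reagent = Venus-CBFb binding partner, 100 nM | incubation = protein complex preformed 1 h, compound exposure 1 h, room temperature, dark | detection = FRET fluorescence | read-out basis = loss of energy transfer signal | controls = 5 µM unlabeled CBFb as full-inhibition high control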
# RanGTP-Impb inh – inhibitors of RanGTP-importin-beta interaction, primary screen, biochemical, FRET, CFP-Ran, YFP-importin-beta, homogeneous; Ran GTPase (GTP-bound) - importin-beta complex; cell-free CFP-Ran/YFP-importin-beta FRET ratio; inhibition, % (test concentration not listed); actives 1.1% (n = 300,000); AID 2216, 2009;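 active = more than half of the replicate wells show a fall in the fluorescence ratio signal beyond about 16%, limit read from the data, passing the limit was not always enough; inconclusive = exactly half of the replicate wells pass the set limit; inactive = fewer than half of replicates pass the limit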;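 note: 0% = DMSO wells and 100% = Ran loaded with GDP instead of GTP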
# Wee1 stabilizer – Wee1 degradation inhibitors, primary screen, cell-based, HeLa, Wee1K328M-luciferase, luminescence. HeLa Luc-Wee1K328M stability; 100% = proteasome inhibitor MG132 effect. actives 1.2% (n = 220,000). reporter increase, % at 5 µM;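 active = activation above the mean of all tested compounds plus 3 SD, set per screening run, cut at about 8.8% in these data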;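 note: cells exposed to compound for 20 h before luminescence read; 0% = DMSO alone and 100% = MG132 at 30 µM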
# Target sequence (P30291 whole entry K328M): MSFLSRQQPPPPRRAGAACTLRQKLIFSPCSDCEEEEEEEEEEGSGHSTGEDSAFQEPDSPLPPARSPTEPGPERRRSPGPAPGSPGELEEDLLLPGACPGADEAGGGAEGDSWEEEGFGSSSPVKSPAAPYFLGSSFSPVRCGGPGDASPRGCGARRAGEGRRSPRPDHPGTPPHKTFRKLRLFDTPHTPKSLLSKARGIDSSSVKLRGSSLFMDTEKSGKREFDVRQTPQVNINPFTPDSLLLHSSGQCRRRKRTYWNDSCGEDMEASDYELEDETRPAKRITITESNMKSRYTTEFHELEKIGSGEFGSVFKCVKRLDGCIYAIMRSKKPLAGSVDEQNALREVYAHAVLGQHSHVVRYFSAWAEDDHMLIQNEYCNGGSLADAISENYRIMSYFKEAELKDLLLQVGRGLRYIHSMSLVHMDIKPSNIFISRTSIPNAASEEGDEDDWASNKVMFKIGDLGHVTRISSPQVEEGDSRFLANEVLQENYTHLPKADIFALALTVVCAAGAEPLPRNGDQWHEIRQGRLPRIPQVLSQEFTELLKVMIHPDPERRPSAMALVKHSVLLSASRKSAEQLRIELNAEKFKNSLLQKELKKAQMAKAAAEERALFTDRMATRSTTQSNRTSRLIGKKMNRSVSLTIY
# JMH597 growth rt – Vibrio harveyi growth inhibition, confirmation, counter-screen for AI-2 quorum sensing project, JMH597 strain, OD600 absorbance | shares compounds with AI-2 QS modul | 9 h; lacks LuxN and CqsS sensors | growth inhibition, % at 7.5 µM | actives 1% (n = 750) | AID 2726, 2010;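 active = every replicate shows growth inhibition above 50%; inconclusive = at least half, but not all, replicates pass that cutoff; inactive = fewer than half of replicates pass it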
# BB721 const-QS lum – luminescence inhibition in constitutive-on V. harveyi, confirmation, counter-screen for LuxS inhibitor project, strain BB721, luminescence readout; AID 2727, 2010; shares compounds with AI-2 QS modul; inhibition, % at 7.5 µM; Vibrio harveyi BB721 luminescence, 9 h; actives 95% (n = 750);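 active = inhibition above about 80% in every replicate, not just on average, limit read from the data; inconclusive = at least half of replicates past the limit, but not all; inactive = fewer than half of replicates past the limit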
# BB721 growth – growth inhibition of V. harveyi BB721, confirmation, cytotoxicity control for AI-2 quorum sensing inhibitors, strain BB721, absorbance OD600; actives 3% (n = 750); AID 2728, 2010; shares compounds with AI-2 QS modul; Vibrio harveyi BB721 growth, 9 h; growth inhibition, % at 7.5 µM;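 active = every replicate shows growth inhibition above 50%; inconclusive = at least half but not all replicates above 50% inhibition; inactive = under half of replicates above 50% inhibition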
# JMH597 AI-2 mod – Vibrio harveyi AI-2 signaling luminescence modulation – JMH597 strain, confirmation; shares compounds with AI-2 QS modul; Vibrio harveyi JMH597 AI-2 quorum sensing luminescence, 9 h; luxN and CqsS knockout, AI-2 only; inhibition, % at 7.5 µM; actives 97% (n = 750);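 active = every replicate shows more than 75% inhibition of signal versus neutral control wells; inconclusive = half to three quarters of replicates exceed 75% inhibition; inactive = fewer than half of replicates exceed 75% inhibition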
# Numbers without * were called inactive; ? = inconclusive; . = no result given.
SMILES,AI-2 QS modul,Runt-SMMHC FRET,proKLK7 act,Runt-CBFb FRET,RanGTP-Impb inh,Wee1 stabilizer,JMH597 growth rt,BB721 const-QS lum,BB721 growth,JMH597 AI-2 mod
COc1ccc(C(=O)NC(=S)Nc2ccc(CN3CCOCC3)cc2)cc1OC,13,2,1,2,?,1,.,.,.,.
CN(C)S(=O)(=O)c1cccc(NC(=O)CCc2nc3cc(S(=O)(=O)N4CCOCC4)ccc3n2C)c1,30,.,-1,.,9,.,.,.,.,.
O=C(NCC1CCCO1)c1cnn2c(C(F)F)cc(C3CC3)nc12 (configuration not stated),6,.,1,.,2,.,.,.,.,.
COc1ccc(CC(=O)Nc2ccc(S(=O)(=O)Nc3ncccn3)cc2)cc1,-91*,0,-1,0,1,1,0,93*,21,96*
Cc1ccsc1/C=N/NC(=O)CNC(=O)c1ccccc1,?,.,1,.,-1,.,-9,93*,-1,95*
Clc1ccc(-c2noc(COc3ccccc3)n2)cc1,?,0,-1,-5,-4,-2,1,86*,15,94*
COc1cc(C(=O)Nc2ccc3c(c2)CCCN3C(=O)c2ccco2)c([N+](=O)[O-])cc1OC,18,.,0,.,-1,.,.,.,.,.
Cc1cc(NC(=O)CN2C(=O)NC(c3ccccc3)(c3ccc(C)c(C)c3)C2=O)no1 (configuration not stated),.,.,0,.,.,.,.,.,.,.
CC1=C(C(=O)OC2CCCCC2)C(c2ccc(F)cc2)NC(=O)N1 (configuration not stated),9,.,-1,.,2,.,.,.,.,.
COc1ccc(Oc2coc3c(CN(C)C)c(O)ccc3c2=O)cc1,-5,4,7,0,-3,-2,.,.,.,.
COc1cccc(OCc2nc(-c3cccc([N+](=O)[O-])c3)no2)c1,-83*,-5,0,.,1,-2,14,86*,-21,93*
CCN(CC)C(=O)Cn1cc(C(=O)C(=O)Nc2ccc3c(c2)OCCO3)c2ccccc21,10,.,1,.,3,.,.,.,.,.
Cc1ccsc1/C=N/Nc1cccc(C(=O)O)c1,92,-2,0,-2,.,-3,.,.,.,.
O=C(NCc1ccc(Cl)cc1)c1cc2ccccn2n1,-84*,1,0,0,1,-1,36,92*,25,95*
Cc1[nH]c(C)c2c(=O)n(Cc3ccccc3Cl)ncc12,.,.,1,.,.,.,.,.,.,.
O=C(Oc1ccc2c(=O)c(Oc3ccc4ccccc4c3)coc2c1)c1cccnc1,-89*,1,-2,-2,-1,2,19,97*,?,97*
N#Cc1c(C#N)c(-c2ccccc2)n(-c2ccccc2)c1N,14,-5,0,-1,1,-4,.,.,.,.
O=C(COC(=O)c1ccc(Br)o1)Nc1nc2ccccc2s1,?,-1,-1,1,2,0,16,93*,24,95*
Oc1ccc(Cl)cc1CNc1cnc2ccccc2c1,-97*,.,2,.,?,.,14,99*,15,100*
COC(=O)c1ccsc1NC(=O)CCS(=O)(=O)c1ccccc1,14,.,0,.,6,.,.,.,.,.
CC(C)C[C@@]12C(=O)N(c3cccc(F)c3)C(=O)N1[C@H](c1ccc(F)cc1)[C@@H]1C(=O)N(C3CCCCC3)C(=O)[C@@H]12,26,.,0,.,1,.,.,.,.,.
COCCNC(=O)C1(C)CCCN(CCOc2ccc(Cl)cc2)C1 (configuration not stated),.,.,-1,.,.,.,.,.,.,.
c1ccc(Oc2cc(-c3ccccc3)ncn2)cc1,-93*,-1,-1,-1,5,4,11,98*,10,98*
O=C(COC(=O)Cc1ccc(Cl)cc1)Nc1c(F)cccc1F,17,-3,0,0,3,6,.,.,.,.
CC(C)OC(=O)c1ccc(NC(=O)CSc2nc3ncccc3[nH]2)cc1,-85*,1,0,0,-7,1,27,96*,22,98*
SMILES,AI-2 QS modul,Runt-SMMHC FRET,proKLK7 act,Runt-CBFb FRET,RanGTP-Impb inh,Wee1 stabilizer,JMH597 growth rt,BB721 const-QS lum,BB721 growth,JMH597 AI-2 mod
Cc1cc(C)cc(OCC(=O)O/N=C(\N)c2cccnc2)c1,-96*,-2,0,-4,8,0,0,98*,-32,98*
Cc1ccccc1NCCC(=O)Nc1ccc(F)cc1,-87*,.,0,.,-3,.,18,95*,15,97*
c1ccc2c(c1)c1cccc3ccc4cccc2c4c31,.,.,-3,.,.,.,.,.,.,.
COc1ccc(-c2cc(=O)c3cc(OC)ccc3o2)cc1,3,-2,3,-2,?,4,.,.,.,.
Cc1ccc(O)c(NC(=O)CSc2ccc(Cl)cc2)c1,-87*,-5,-1,0,-11,-2,12,93*,5,95*
O=C(Nc1ccc(F)cc1)OC1CC2CC1[C@H]1CCCCN1[C@H]2Cc1ccccc1 (some centres not stated),.,.,0,.,.,.,.,.,.,.
Cc1nn(CC(=O)Nc2ccc(S(N)(=O)=O)cc2)c(=O)c2ccccc12,-84*,.,0,.,1,.,-11,98*,-14,99*
O=C(/C=C/c1ccco1)NCc1ccc(F)cc1,-85*,-2,0,7,-6,-1,16,94*,16,96*
COC(=O)[C@H]1C[C@@]2(C)c3ccccc3N(C(=O)OC(C)(C)C)[C@H]2N1C(=O)OC(C)(C)C,.,.,0,.,.,.,.,.,.,.
O=C(C#Cc1ccccc1)NCc1ccccc1F,-85*,.,-1,.,-1,.,16,94*,15,95*
CC(=O)c1ccc(NC(=O)CCc2ccc(C)o2)cc1,-88*,.,0,.,-2,.,-2,95*,-16,96*

# From PubChem
